Hits are enriched below; roughly 3.1% of the tested compounds scored in any of these assays.
KCNK9 inh: inhibitors of human KCNK9 two-pore domain potassium channel; Q9NPC2; HEK293 KCNK9, FluxOR thallium flux fluorescence; hits give low values; B-score at 10 µM; actives 1.2% (n = 310,000);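 active = ratio B-score over 3 SD below the library mean, with starting fluorescence within 5 SD of its mean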;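 also: negative B-score means less thallium flux so channel inhibition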
hERG protect: compounds protecting human hERG from proarrhythmic drug block; activation (rescue from dofetilide block), less the hit threshold, % at 10 µM; CHO-hERG, FluxOR thallium flux, dofetilide IC70 present; actives 0.51% (n = 310,000); AID 1511;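 active = activation above the mean of controls blocked by dofetilide plus 5 SD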;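 also: thallium influx through hERG after potassium depolarization seen as dye fluorescence rise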
KCNK3 inh: human KCNK3 channel inhibition, primary screen. O14649. CHO-KCNK3 thallium flux, FluxOR fluorescence; hits give low values. B-score at 10 µM. actives 0.84% (n = 340,000);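 active = B-score under library mean minus 4 SD, starting fluorescence ratio at most library mean plus 5 SD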;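 also: more negative B-score means stronger inhibition of thallium flux through KCNK3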
Target sequence (O14649 whole entry, looked up): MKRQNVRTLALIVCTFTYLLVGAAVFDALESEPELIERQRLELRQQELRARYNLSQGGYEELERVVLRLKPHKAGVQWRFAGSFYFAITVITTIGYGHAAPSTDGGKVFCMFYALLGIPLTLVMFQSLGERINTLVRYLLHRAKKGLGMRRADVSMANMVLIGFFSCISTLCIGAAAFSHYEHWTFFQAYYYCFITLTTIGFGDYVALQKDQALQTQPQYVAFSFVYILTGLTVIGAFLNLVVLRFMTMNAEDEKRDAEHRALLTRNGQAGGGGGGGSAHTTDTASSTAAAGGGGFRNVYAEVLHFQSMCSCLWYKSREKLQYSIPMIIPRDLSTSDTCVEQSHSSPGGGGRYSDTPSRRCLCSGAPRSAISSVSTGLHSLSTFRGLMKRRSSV
KCNQ1 pot: potentiators or activators of human KCNQ1 potassium channel | P51787 | CHO-K1 KCNQ1, thallium flux FluxOR fluorescence; hits give high values | B-score at 10 µM | actives 0.35% (n = 310,000) | AID 2648;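 active = fluorescence ratio B-score, a plate-corrected score, at least three library SD, with initial intensity B-score within 5 SD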
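Material: CHO-K1 cells stably expressing KCNQ1. Medium: assay buffer for compound exposure, DMSO matched across wells. Reagent: K+/Tl+ depolarizing stimulus. Compound dosing: single-concentration screen. Times: 37 °C overnight plating, 90-min dark dye load, 20-min compound pretreatment. Technique: FluxOR Tl+ flux fluorescence.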
KCNQ1 inh: blocks the human KCNQ1 potassium channel. AID 2642. P51787. B-score at 10 µM. actives 1.3% (n = 310,000). CHO-K1 KCNQ1, FluxOR thallium flux fluorescence; hits give high values;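 active = compounds whose thallium flux B-score, printed positive for inhibition, exceeds three library SD while starting fluorescence stays within three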;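 also: channel opened by potassium depolarization with thallium stimulus after 20 min compound exposure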
KCNK3 confirm: confirmation of human KCNK3 two-pore domain potassium channel inhibitors; shares compounds with KCNK3 inh; CHO-KCNK3 thallium flux, FluxOR fluorescence; 0% buffer, 100% carvedilol maximal block; ratio percent of control, % at 10 µM; actives 99% (n = 2,400); AID 651638;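 active = ratio percent of control, averaged over triplicates, above buffer control mean plus 5 SD, cut at about 64% in these data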;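 also: ratio is the fluorescence rise from min to max over baseline after thallium stimulus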
KCNK3 uninduced: KCNK3 inhibitor counter-screen hit in non-induced cells. shares compounds with KCNK3 inh. non-induced KCNK3 parental cells, FluxOR thallium flux; hits give low values. thallium flux ratio (lower = more inhibition) at 10 µM. actives 40% (n = 2,400). AID 651747;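 active = thallium flux ratio, averaged over three wells, more than 5 SD below the buffer control mean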;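 also: host cells are CHO cells without KCNK3 induction; ratio is peak minus trough fluorescence over baseline then normalized to buffer controls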
* marks the source's active call; other numbers are inactive results; i = inactive; / = no result shown.

SMILES	KCNK9 inh	hERG protect	KCNK3 inh	KCNQ1 pot	KCNQ1 inh	KCNK3 confirm	KCNK3 uninduced
CCN(CC(=O)Nc1ccc(S(=O)(=O)N2CCCCC2)cc1)Cc1ccccc1	i	-11	i	i	i	/	/
Cc1c(N2CCCC2)cc2c(c1NC(=O)c1ccccc1Cl)C(C)(C)CC2(C)C	i	-9	-9.3*	i	i	114*	0.13*
CC(C)(C)c1ccc(C(=O)NCCC(=O)N2CCN(c3ncccn3)CC2)cc1	i	-6	-12*	i	i	86*	i
CC(=O)Nc1c2c(nn1-c1ccccc1)CSC2	i	-4	i	i	i	/	/
COC(=O)c1nn(Cc2ccccc2)c(=O)c2ccccc12	i	0	i	i	i	/	/
COc1ccccc1NC(=O)Nc1nn(C)c2cccc(N(C)C)c12	i	-4	-9.3*	i	i	92*	i
O=C(O)c1cccc(S(=O)(=O)Nc2cc(Cl)ccc2Cl)c1	i	-7	i	i	i	/	/
CC(NC(=O)COC(=O)CNS(=O)(=O)/C=C/c1ccccc1)c1ccccc1 (centres undefined)	/	/	i	/	/	/	/
COc1cc(/C=C/C(=O)OCC(=O)N2CCc3ccccc3C2)ccc1O	i	-10	i	i	i	/	/
CCOc1ccc(C2/C(=C(/O)c3ccc(S(=O)(=O)N4CCCCC4)cc3)C(=O)C(=O)N2CCCOC)cc1OC (centres undefined)	i	-5	i	i	i	/	/
Cc1oc(-c2ccccc2)cc1C(=O)Nc1cccc2ccccc12	i	-9	-11*	i	i	119*	0.16*
Cc1ccc(C)c(C(=O)COC(=O)c2c(-c3ccccc3)noc2C)c1	/	/	-14*	/	/	136*	i
O=C(O)C1C2CCC(C2)C1C(=O)NCCc1ccccc1 (centres undefined)	i	-1	i	i	i	/	/
Cc1ccccc1S(=O)(=O)Oc1ccc2ccc(O)cc2c1	i	-24	-10*	i	i	97*	i
O=C(NCc1ccc2c(c1)OCO2)c1ccc(CSCc2ccc(Cl)cc2)o1	i	-8	-8.8*	i	i	96*	0.14*
O=C(CN1CCCc2ccccc21)N/N=C/c1ccccc1	i	-7	i	i	i	/	/
O=C(O)CCC(=O)c1ccc2c(c1)OCCO2	i	-2	i	i	i	/	/
C[C@H](CO)N1C[C@H](C)[C@@H](CN(C)S(=O)(=O)c2ccccc2)Oc2c(NC(=O)CCC(F)(F)F)cccc2C1=O	/	/	-12*	/	/	110*	i
O=C(OC(c1ccccc1)c1nccc2ccccc12)c1ccccc1 (centres undefined)	/	/	-11*	/	/	105*	0.14*
CCN(CC)CCNC(C(=O)Nc1cc(C(F)(F)F)ccc1Cl)c1ccccc1 (centres undefined)	i	-14	i	i	i	/	/
Cc1onc(-c2ccc(Cl)cc2Cl)c1-c1csc(COc2ccccc2)n1	i	-4	-9.6*	i	i	101*	0.15*
COc1ccsc1C(=O)Nc1ccc(F)cc1F	i	-6	i	i	i	/	/
CN(c1ccccc1)S(=O)(=O)c1cccc(NC(=O)c2cc(=O)c3ccccc3o2)c1	i	-8	-10*	i	i	137*	i
COc1ccccc1NC(=O)Nc1nc(CC(=O)N2CCN(c3ccccc3F)CC2)cs1	i	-15	i	i	i	/	/
CSc1ccccc1C(=O)N(C)C(c1ccccc1)c1ccccc1	i	-13	-9.1*	i	i	108*	i
SMILES	KCNK9 inh	hERG protect	KCNK3 inh	KCNQ1 pot	KCNQ1 inh	KCNK3 confirm	KCNK3 uninduced
Cc1cccc(C)c1NC(=O)Nc1ccc(S(N)(=O)=O)cc1	i	-6	i	i	i	/	/
CCCN(S(=O)(=O)c1ccccc1F)S(=O)(=O)c1ccccc1Br	i	-6	i	i	i	/	/
Cc1cc(C(=O)N2CCCC(N3CCN(c4cccc(Cl)c4)CC3)C2)nn1C (centres undefined)	i	-6	i	i	i	/	/
Cc1ccccc1NC(=O)CSc1nc2c(c(=O)n(C)c(=O)n2C)n1C	i	-2	i	i	i	/	/
Cc1cccc(C(=O)c2cnc3ccccc3c2-c2ccccc2)c1	-6.7*	-19	-11*	i	i	129*	0.14*
OCCN1CCN(c2nc(NCc3ccco3)c3ccccc3n2)CC1	i	-11	i	i	i	/	/
Nc1c(CO)nnn1-c1ccccc1	i	-7	i	i	i	/	/
COc1ccc(CNC(=O)c2cc3ccccc3oc2=O)cc1	i	-2	i	i	i	/	/
CCOC(=O)C1=C(c2ccccc2)OC(N)=C(C#N)C1c1cccnc1 (centres undefined)	i	-12	i	i	i	/	/
CCOC(=O)c1sc(NC(=O)CSc2nnc(-c3ccco3)n2CC)c(C(=O)OCC)c1C	i	1	-12*	i	i	98*	i
CN(C)CCn1c(SCc2ccccc2C#N)nc2c(sc3ccccc32)c1=O	i	-19	-10*	i	i	107*	0.16*
COc1ccc(OCCSc2nc(C)nc3ccccc23)cc1	i	-28	-12*	i	i	123*	i
CCCCCCCCCCCNC(=O)c1ccoc1C	i	-12	-8.9*	i	i	96*	i
O=C1c2ccccc2NC(c2cccc(O)c2)N1NS(=O)(=O)c1ccccc1 (centres undefined)	i	-9	i	i	i	/	/
CNc1c(NS(=O)(=O)c2ccc(C3CCCCC3)cc2)c(=O)oc2ccccc12	i	-8	-9.4*	i	i	87*	i
COc1ccccc1-n1c(SCC(=O)Nc2cc(C)on2)nc2c([nH]c3ccccc32)c1=O	i	-13	-9.2*	i	i	101*	i
Cn1[nH]c(C(F)(F)F)cc1=O	i	-4	i	i	i	/	/
CCc1cccc(NC(=O)c2cccc3c2C(=O)N(C2CCCCC2)C3)c1	i	-8	-8.7*	i	i	78*	i
CN(C)S(=O)(=O)Oc1ccc(C(=O)Nc2cccc(Cl)c2)cc1	i	-5	-8.9*	i	i	106*	i
O=C(CCN1c2ccccc2Sc2ccccc21)OCc1nnc(-c2ccccc2)o1	i	-6	-9.5*	i	i	73*	i

High-throughput results (PubChem)
